# An excerpt weighted towards active compounds, which were near 1.1% of everything screened.
# hK5 inh – kallikrein 5 (human) inhibition; AID 873; inhibition, % at 5 µM; actives 0.59% (n = 210,000); Q9Y337; recombinant hK5, fluorogenic AMC substrate cleavage;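 active = inhibition of 40% or more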;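 also: 0% = enzyme controls without compound and 100% = no-enzyme blanks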
# TbHK1 inh – T. brucei hexokinase 1 inhibition; inhibition, % at 10 µM; recombinant TbHK1, G6PDH-coupled NADH A340; AID 1430; actives 0.11% (n = 220,000);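 active = inhibition of 50% or more in the single-dose primary screen; inactive = inhibition below 50%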
# FXIa inh 1536 – factor XIa (human) inhibition. actives 0.14% (n = 220,000). purified FXIa, Boc-Glu-Ala-Arg-AMC fluorogenic substrate. inhibition, % at 5 µM. P03951;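 active = inhibition of at least 40%; inactive = inhibition below 40%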;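 also: fluorescence of freed AMC excited at 355 nm; 0% = enzyme without compound and 100% = no enzyme blank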
# Thrombin inh – blocks human thrombin protease activity. P00734. alpha-thrombin, Boc-VPR-AMC fluorogenic substrate cleavage. inhibition, % at 5 µM. actives 0.26% (n = 220,000). AID 1046;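 active = inhibition at or above 40%; inactive = inhibition below 40%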;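 also: 0% = enzyme with no compound and 100% = wells without enzyme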
#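 Material: human alpha-thrombin protein; Also added: Boc-VPR-AMC substrate, 15 µM final; Timing: enzyme reaction carried out at room temperature; Signal: fluorescence, ex 355 nm, em 460 nm; Measure: % inhibition of thrombin; Controls: enzyme without compound as high, wells lacking enzyme as low.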
# FXIIa inh – inhibitors of human coagulation factor XIIa; actives 0.3% (n = 220,000); inhibition, % at 5 µM; purified FXIIa, Boc-QGR-AMC fluorogenic substrate, 2 h; in the data active = inhibition above about 40%;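 also: 0% = enzyme with no compound and 100% = blank without enzyme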
# Numbers without * were called inactive; · = no result given.
SMILES,hK5 inh,TbHK1 inh,FXIa inh 1536,Thrombin inh,FXIIa inh
CCc1nc(Nc2ccccc2)c2oc3ccccc3c2n1,-27.3,-8.6,-6.8,1.9,0.5
O=C(O)COc1c(-c2ccccc2)oc2ccccc2c1=O,-15.3,-15.8,9.4,-13.8,18.0
CCC(=O)NC(=S)Nc1cccc(NC(=O)c2ccccc2)c1,21.5,6.2,35.2,40.4*,34.6
Cc1ccc(C(NC(=O)NC(C)c2ccccc2)C(Cl)(Cl)Cl)cc1F (centres undefined),-6.5,5.7,-4.8,-13.1,7.6
CN(C)c1ccnc(NCc2ccccc2)c1C#N,-9.3,-9.0,11.0,-0.9,14.4
CCOC(=O)c1nnc(-c2cccs2)nc1NC(C)C,114.7*,-18.3,-0.2,3.9,1.5
COc1ccc(CCNC(=O)C2CCC(CNS(=O)(=O)c3ccccc3)CC2)cc1OC (centres undefined),20.6,11.0,29.3,52.6*,25.6
CCOc1ccc(NC(=O)CCSc2nnc(C)s2)cc1,46.5*,-0.6,18.8,21.5,24.4
O=C(O)c1ccc(/C=N/NC(=O)c2ccc(F)cc2)cc1,-4.2,-2.5,-5.9,67.8*,-0.9
CCOC(=O)C1CCN(CCC(=O)Nc2ccc(C)c(C)c2)CC1,1.1,-0.1,-3.3,-9.2,2.8
CCOC(=O)NN1C(=O)c2ccccc2NC12CCCC2,-15.4,1.9,-6.7,-4.2,0.9
CC(=O)N1C(=O)/C(=C2\SC(=S)N(c3c(C)n(C)n(-c4ccccc4)c3=O)C2=O)c2ccccc21,9.6,-10.3,-5.8,50.1*,5.6
Cc1ccc(Cl)cc1N1CCN(C(=O)COc2ccc(S(=O)(=O)NC(C)C)cc2)CC1,46.3*,-9.2,16.8,20.0,22.3
C/C(=N\NC(=S)NC1CCCCC1)c1cccc(Br)c1,21.0,-1.7,-7.8,51.4*,-5.7
Cc1c(Cl)cccc1NC(=O)Cc1ccc([N+](=O)[O-])cc1,2.7,-2.5,-2.5,95.8*,9.3
COc1ccc(OC)c(CNc2ccc([N+](=O)[O-])cc2C)c1,0.0,-1.7,4.9,-4.2,100.2*
Cc1ccc([N+](=O)[O-])cc1S(=O)(=O)n1ccnc1C,2.6,-0.6,0.2,3.1,6.8
Cc1ccc(/C=N/n2cnnc2)s1,52.7*,-22.0,8.6,18.4,15.8
O=C(c1ccc(Cl)cc1)N1CCc2c([nH]c3ccccc23)C1C(F)(F)F (centres undefined),2.9,0.9,-6.8,-11.5,0.7
COc1cc(C(=O)Nc2ccc3c(c2)OCCO3)ccc1OC(C)C,62.9*,-5.7,8.6,33.8,-2.4
O=C(CCC(=O)Nc1ccc(F)cc1)N/N=C/c1ccncc1,-1.3,-2.5,-3.2,4.3,5.5
CCOCC(=O)Nc1ccc(S(=O)(=O)Nc2ncccn2)cc1,1.4,4.1,24.8,0.9,52.9*
O=C1N=C(c2ccccc2)S/C1=C\c1cccs1,2.0,-12.0,34.6,61.3*,36.3
Cc1occc1C(=O)Nc1nnc(-c2cccs2)s1,6.2,-17.2,1.0,8.6,7.3
Cc1c(C(=O)NCc2ccccc2)c(-c2ccccc2)nn1-c1ccccc1,-14.9,-6.1,-6.8,1.4,8.1
SMILES,hK5 inh,TbHK1 inh,FXIa inh 1536,Thrombin inh,FXIIa inh
O=C(Cc1ccc(F)cc1)N/N=C/c1ccncc1,54.8*,0.3,19.5,29.8,36.3
COc1ccc(NC(=O)C/C(C)=N/NC(=O)C(=O)NC2CCCCC2)c(OC)c1,-2.0,2.5,-1.7,5.8,10.2
CN1CCN(c2nc3ccccn3c(=O)c2/C=C(\C#N)S(=O)(=O)c2ccc(Cl)cc2)CC1,2.7,-18.1,5.8,4.8,11.6
CCOC(=O)N1CCN(C(=O)CSCC(=O)Nc2nc(-c3ccc(Cl)s3)cs2)CC1,-5.4,-3.4,8.2,50.4*,15.3
CSc1cccc(NC(=O)CN(C)S(=O)(=O)c2ccc(C)cc2)c1,17.4,0.2,10.8,13.8,22.8
CS(=O)(=O)N1CCN(C(=O)c2ccccc2F)CC1,115.7*,1.1,7.8,6.7,8.2
CCCNC(=O)C1CC(c2ccc(C(F)(F)F)cc2)=NO1 (centres undefined),21.8,-4.2,101.9*,21.4,19.9
N#C/C(=N\Nc1ccccc1)C(N)=S,27.0,-14.0,34.6,37.6,107.3*
Cc1ccc(S(=O)(=O)N(C)CC(=O)Nc2ccccc2)cc1,53.4*,1.6,15.3,13.7,23.0
COc1cc(NC(=O)CN2CCN(S(=O)(=O)c3ccc(C(C)C)cc3)CC2)cc(OC)c1,40.5*,-6.2,14.7,10.4,26.0
COc1ccc(-c2cn3cccc(C)c3n2)cc1F,40.8*,4.4,31.6,13.3,21.4
CCOC(=O)C1CCN(C(=O)C(CC)c2ccccc2)CC1 (centres undefined),-4.7,-5.1,-3.4,-11.7,-2.0
